Measured values taken from ChEMBL document CHEMBL1152796, “Azole antimicrobial pharmacophore-based tetrazoles: synthesis and biological evaluation as potential antimicrobial and anticonvulsant agents” (Bioorg Med Chem, 2009).
≈ marks a conversion by molar mass, not a printed value.

Each compound was assayed on Candida albicans (assay: Antifungal activity against Candida albicans isolate after 72 hrs by twofold serial dilution method). Details: not given.
Assay type: functional

**Q.** `Clc1ccc(COC(Cn2ccnc2)c2ccc(Cl)cc2Cl)c(Cl)c1` (stereo unspecified) [MICONAZOLE] was tested. Which MIC did it give?
**A.** 3.12 µg/mL (≈ 7.5 µM)

**Q.** `Clc1ccccc1C(c1ccccc1)(c1ccccc1)n1ccnc1` [CLOTRIMAZOLE] was tested. Which MIC did it give?
**A.** 6.25 µg/mL (≈ 18.1 µM)

The compounds below were run on Aspergillus fumigatus (assay: Antifungal activity against Aspergillus fumigatus isolate after 72 hrs by twofold serial dilution method). Details: not given.
Assay type: functional

**Q.** `Clc1ccc(COC(Cn2ccnc2)c2ccc(Cl)cc2Cl)c(Cl)c1` (stereo unspecified) [MICONAZOLE] was tested. Which MIC did it give?
**A.** 3.12 µg/mL (≈ 7.5 µM)

**Q.** `Clc1ccccc1C(c1ccccc1)(c1ccccc1)n1ccnc1` [CLOTRIMAZOLE] was tested. Which MIC did it give?
**A.** 12.5 µg/mL (≈ 36.2 µM)

These compounds were tested on Mus musculus (assay: Anticonvulsant activity in Wister albino mouse assessed as protection against subcutaneous metrazole-induced seizures at 300 mg/kg, ip administered 30 mins before metrazole challenge measured after 30 mins). Details: not given.
Assay type: functional
In short: (§1)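 Wistar albino mice, either sex, 25–30 g, 3 months old, in groups of six. Compounds in DMSO were given ip at 30, 100 or 300 mg/kg; vehicle-only controls. After 30 min, metrazole 100 mg/kg in DMSO was injected sc at the posterior midline. Protection meant absence of any clonic spasm lasting ≥5 s; scored as protected/tested.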

**Q.** For `OC(Cn1nnnc1Cc1ccccc1)c1ccc(Cl)cc1` (stereo unspecified), which Activity is on record?
**A.** 50%

Each compound was assayed on Mus musculus (assay: Anticonvulsant activity in Wister albino mouse assessed as protection against subcutaneous metrazole-induced seizures at 100 mg/kg, ip administered 30 mins before metrazole challenge measured after 30 mins). Details: route intraperitoneal.
Assay type: functional
In short: as §1

**Q.** With `OC(Cn1nnnc1Cc1ccccc1)c1ccc(Cl)cc1` (stereo unspecified) as the compound, how does the Activity read?
**A.** 100%

**Q.** How did the Activity turn out when `O=C(Cn1nnc(-c2ccccc2)n1)c1ccc(Cl)cc1` was run?
**A.** 0%

The compounds below were run on Mus musculus (assay: Anticonvulsant activity in Wister albino mouse assessed as protection against maximal electroshock-induced seizures at 100 mg/kg, ip administered 30 mins before metrazole challenge measured after 30 mins). Details: route intraperitoneal.
Assay type: functional

**Q.** With `OC(Cn1nnnc1Cc1ccccc1)c1ccc(Cl)cc1` (stereo unspecified) as the compound, how does the Activity read?
**A.** 67%

**Q.** With `O=C(Cn1nnc(-c2ccccc2)n1)c1ccc(Cl)cc1` as the compound, how does the Activity read?
**A.** 0%

Each compound was assayed on Mus musculus (assay: Anticonvulsant activity in Wister albino mouse assessed as protection against subcutaneous metrazole-induced seizures at 30 mg/kg, ip administered 30 mins before metrazole challenge measured after 30 mins). Details: not given.
Assay type: functional
In short: as §1

**Q.** For `OC(Cn1nnnc1Cc1ccccc1)c1ccc(Cl)cc1` (stereo unspecified), which Activity is on record?
**A.** 0%

The compounds below were run on Mus musculus (assay: Toxicity in Wister albino mouse assessed as death following tonic extension at 100 mg/kg, ip). Details: in vivo.
Assay type: organism-based
Design: dose 100 mg/kg, route intraperitoneal
In short: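 Wistar albino mice of either sex (25–30 g, 3 months), six per group. Compound was dissolved in DMSO and given ip 30 min before the maximal electroshock test, with solvent-only controls. Corneas received 0.5% xylocaine; 6 Hz, 0.2-ms pulses were given for 3 s at 6–64 mA. Animals were observed 30 min after dosing, and deaths following tonic extension were recorded.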

**Q.** `O=C(Cn1nnc(-c2ccccc2)n1)c1ccc(Cl)cc1` was tested. Which Activity did it give?
**A.** Toxic
